Reference: ChEMBL document CHEMBL1145901, “A novel ergot alkaloid as a 5-HT(1A) inhibitor produced by Dicyma sp” (J Med Chem, 2003)

Legend:
[1] = biological target: 5-hydroxytryptamine receptor 6 (Homo sapiens, UniProt P50406); assay: Binding affinity against 5-hydroxytryptamine 6 human cloned receptors in HeLa cells using [3H]LSD as radioligand; format: cell-based
[2] = biological target: T1, 5-hydroxytryptamine receptor 1B (Homo sapiens, UniProt P28222); assay: Binding affinity against human 5-hydroxytryptamine 1B receptor cloned receptors in CHO cells; format: cell-based
Method in brief: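 Human 5-HT1B-expressing CHO cell membranes were homogenized in ice-cold 50 mM Tris (pH 7.7) and stored at -70 °C. They were resuspended in 50 mM Tris-HCl pH 7.4 containing 0.1% ascorbate, 10 μM pargyline, 0.5 mM EDTA and 10 mM MgCl2. Compound in DMSO was preincubated with membranes for 15 min at RT. [3H]-5-CT (added from 10 nM) was then incubated 30-45 min at 37 °C. Samples were filtered and counted by scintillation. Nonspecific binding used 5-HT. IC50 came from a four-parameter fit; Ki by Cheng-Prusoff. Results are means of ≥2 determinations.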

[3] = biological target: T2, 5-hydroxytryptamine receptor 2A (Homo sapiens, UniProt P28223); assay: Binding affinity against 5-hydroxytryptamine 2A receptor human cloned receptors in HEK 293 cells using [3H]ketanserin as radioligand; format: cell-based, HEK293
[4] = biological target: T3, 5-hydroxytryptamine receptor 1A (Homo sapiens) (UniProt P08908); assay: Intrinsic activity for human 5-hydroxytryptamine 1A receptors HEK 293 cell membranes using [35S]GTP gamma-S; format: functional; details: HEK293
T3 sequence (whole entry): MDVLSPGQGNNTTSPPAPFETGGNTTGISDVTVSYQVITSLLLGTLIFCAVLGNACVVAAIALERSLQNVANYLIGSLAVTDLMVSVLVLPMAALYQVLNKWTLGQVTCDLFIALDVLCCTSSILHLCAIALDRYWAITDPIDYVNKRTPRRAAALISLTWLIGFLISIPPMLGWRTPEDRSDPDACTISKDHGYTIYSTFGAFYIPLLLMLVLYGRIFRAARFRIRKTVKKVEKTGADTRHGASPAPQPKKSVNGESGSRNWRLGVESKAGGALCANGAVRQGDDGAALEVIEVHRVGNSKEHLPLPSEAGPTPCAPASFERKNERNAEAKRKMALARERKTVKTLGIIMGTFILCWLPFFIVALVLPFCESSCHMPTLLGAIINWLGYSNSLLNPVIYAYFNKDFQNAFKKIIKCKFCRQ
Method in brief: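 Membranes from 10^6 HEK293 cells were preincubated with compound for 30 min at 30 °C in 20 mM HEPES pH 7.4 with 3 mM MgCl2, 100 mM NaCl, 10 μM GDP and 0.2 mM ascorbate. [35S]GTPγS (100 pM assay concentration) was then added for 30 min at 30 °C. Nonspecific binding used unlabeled GTPγS. Samples were filtered on GF/B and counted by scintillation. Intrinsic activity is relative to 5-HT; four to seven independent experiments.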

[5] = biological target: T1, 5-hydroxytryptamine receptor 1B; assay: Binding affinity against cloned human 5-hydroxytryptamine 1B receptor in CHO cells using [3H]5-CT as radioligand; format: cell-based
[6] = biological target: T4, 5-hydroxytryptamine receptor 1A (Homo sapiens, UniProt P08908); assay: (§1) Binding affinity against human 5-hydroxytryptamine 1A receptors HEK 293 cell membranes using [35S]GTP gamma-S; format: functional, HEK293
T4 sequence (P08908 whole entry): T3 sequence (whole entry)

[7] = biological target: T5, 5-hydroxytryptamine receptor 2C (Homo sapiens, UniProt P28335); assay: Binding affinity against 5-hydroxytryptamine 2C receptor human cloned receptorswithouteffect in HEK 293 cells using [3H]mesulergine as radioligand; format: cell-based, HEK293
T5 sequence (P28335 whole entry): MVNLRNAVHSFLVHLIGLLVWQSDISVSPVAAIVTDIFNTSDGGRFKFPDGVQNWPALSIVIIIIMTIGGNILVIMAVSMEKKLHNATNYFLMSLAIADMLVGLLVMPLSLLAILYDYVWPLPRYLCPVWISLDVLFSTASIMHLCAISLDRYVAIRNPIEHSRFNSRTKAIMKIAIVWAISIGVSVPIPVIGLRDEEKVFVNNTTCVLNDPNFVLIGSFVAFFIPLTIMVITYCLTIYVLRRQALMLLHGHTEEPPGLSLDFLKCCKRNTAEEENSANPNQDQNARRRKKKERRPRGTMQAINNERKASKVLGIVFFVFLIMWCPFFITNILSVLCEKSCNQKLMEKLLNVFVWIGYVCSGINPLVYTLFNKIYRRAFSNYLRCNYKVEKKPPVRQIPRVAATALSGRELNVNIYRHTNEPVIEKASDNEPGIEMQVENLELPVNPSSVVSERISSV
Method in brief: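 Filtration binding on membranes from cells stably expressing the human cloned receptor, homogenized in ice-cold 50 mM Tris (pH 7.7). Assay buffer was 50 mM Tris-HCl pH 7.4 with 0.1% ascorbic acid, 10 μM pargyline, 0.5 mM EDTA and 10 mM MgCl2. Compound in DMSO was preincubated 15 min at room temperature, then radioligand was added for 30-45 min at 37 °C. Read-out was scintillation counting. IC50 came from a four-parameter logistic fit and Ki from Cheng-Prusoff; values are the mean of at least two determinations.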

[8] = biological target: T4, 5-hydroxytryptamine receptor 1A; assay: Binding affinity against 5-hydroxytryptamine 1A human cloned receptors in HEK293 cells using [3H]8-OH-DPAT as radioligand; format: cell-based
[9] = biological target: T3, 5-hydroxytryptamine receptor 1A (Homo sapiens); assay: as §1; format: functional; details: HEK293
[10] = biological target: T2, 5-hydroxytryptamine receptor 2A; assay: Binding affinity against 5-hydroxytryptamine 2A receptor human cloned receptorswithouteffect in HEK 293 cells using [3H]ketanserin as radioligand; format: cell-based, HEK293
[11] = biological target: 5-hydroxytryptamine receptor 7 (Homo sapiens, UniProt P34969); assay: Binding affinity against 5-hydroxytryptamine 7 human receptors
D(2) dopamine receptor = D(2) dopamine receptor (Homo sapiens, UniProt P14416); assay: Binding affinity against human Dopamine receptor D2 in CHO cells using [125I]iodosulpiride; format: cell-based
[12] = biological target: T1, 5-hydroxytryptamine receptor 1B; assay: Binding affinity against human 5-hydroxytryptamine 1B receptor cloned receptors in CHO cells using [3H]5-CT as radioligand; format: cell-based
Method in brief: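 Membranes from CHO cells expressing human 5-HT1B, in 50 mM Tris-HCl pH 7.4 with 0.1% ascorbate, 10 μM pargyline, 0.5 mM EDTA and 10 mM MgCl2. Compound in DMSO was preincubated 15 min at RT, then 10 nM stock [3H]-5-CT was added for 30-45 min at 37 °C. Filtration on PEI-treated GF/C, scintillation counting; 200 μM 5-HT (stock) defined nonspecific binding. Four-parameter IC50, Cheng-Prusoff Ki, mean of at least two determinations.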

[13] = biological target: T4, 5-hydroxytryptamine receptor 1A; assay: Binding affinity against 5-hydroxytryptamine 1A human cloned receptors in HEK293 cells; format: cell-based
Method in brief: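 Human 5-HT1A stably expressed in HEK 293 cells. Membranes were homogenised in ice-cold 50 mM Tris (pH 7.7 at 25 °C) and stored at -70 °C. Binding was measured as displacement of [3H]-8-OH-DPAT. IC50 came from a four-parameter logistic fit of cpm and was converted to Ki by Cheng-Prusoff. Values are the mean of at least two determinations.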

[14] = biological target: T5, 5-hydroxytryptamine receptor 2C; assay: Binding affinity against 5-hydroxytryptamine 2C receptor human cloned receptors in HEK 293 cells using [3H]mesulergine as radioligand; format: cell-based, HEK293

T2 sequence (P28223 whole entry): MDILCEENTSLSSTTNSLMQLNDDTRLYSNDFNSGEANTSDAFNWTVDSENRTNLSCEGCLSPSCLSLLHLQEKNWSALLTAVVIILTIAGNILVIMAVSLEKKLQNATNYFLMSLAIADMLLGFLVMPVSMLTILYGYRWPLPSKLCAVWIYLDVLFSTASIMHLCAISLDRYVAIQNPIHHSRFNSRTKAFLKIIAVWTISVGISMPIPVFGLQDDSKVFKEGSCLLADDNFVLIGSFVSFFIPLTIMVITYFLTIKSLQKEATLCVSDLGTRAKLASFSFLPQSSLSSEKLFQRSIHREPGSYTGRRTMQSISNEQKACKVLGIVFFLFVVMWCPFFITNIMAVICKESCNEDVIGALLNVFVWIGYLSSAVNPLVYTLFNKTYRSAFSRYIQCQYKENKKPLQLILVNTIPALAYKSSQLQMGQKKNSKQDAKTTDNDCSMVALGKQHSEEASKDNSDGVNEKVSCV
Chain of 5-hydroxytryptamine receptor 6 (P50406 whole entry): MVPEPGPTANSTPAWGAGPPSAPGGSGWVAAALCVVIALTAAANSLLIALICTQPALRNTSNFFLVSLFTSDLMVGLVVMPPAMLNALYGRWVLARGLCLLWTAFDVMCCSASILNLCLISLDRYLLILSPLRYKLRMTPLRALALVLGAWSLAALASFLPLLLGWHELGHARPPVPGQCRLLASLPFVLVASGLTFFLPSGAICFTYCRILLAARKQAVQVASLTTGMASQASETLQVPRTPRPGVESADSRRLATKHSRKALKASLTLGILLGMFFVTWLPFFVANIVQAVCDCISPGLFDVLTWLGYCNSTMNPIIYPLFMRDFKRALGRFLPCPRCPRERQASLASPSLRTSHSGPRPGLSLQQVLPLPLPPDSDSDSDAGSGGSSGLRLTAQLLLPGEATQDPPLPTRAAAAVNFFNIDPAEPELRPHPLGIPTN
T1 sequence (P28222 whole entry): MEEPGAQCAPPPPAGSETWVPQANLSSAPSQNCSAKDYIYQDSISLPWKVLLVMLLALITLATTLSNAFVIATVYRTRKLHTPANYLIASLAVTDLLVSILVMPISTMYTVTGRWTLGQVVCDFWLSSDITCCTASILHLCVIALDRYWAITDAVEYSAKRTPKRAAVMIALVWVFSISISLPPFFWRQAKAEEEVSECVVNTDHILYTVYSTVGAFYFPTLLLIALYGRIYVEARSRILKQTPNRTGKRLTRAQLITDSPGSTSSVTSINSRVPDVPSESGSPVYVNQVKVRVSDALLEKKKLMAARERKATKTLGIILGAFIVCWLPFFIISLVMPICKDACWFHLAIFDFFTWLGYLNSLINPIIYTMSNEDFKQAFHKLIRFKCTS
Chain of 5-hydroxytryptamine receptor 7 (P34969 whole entry): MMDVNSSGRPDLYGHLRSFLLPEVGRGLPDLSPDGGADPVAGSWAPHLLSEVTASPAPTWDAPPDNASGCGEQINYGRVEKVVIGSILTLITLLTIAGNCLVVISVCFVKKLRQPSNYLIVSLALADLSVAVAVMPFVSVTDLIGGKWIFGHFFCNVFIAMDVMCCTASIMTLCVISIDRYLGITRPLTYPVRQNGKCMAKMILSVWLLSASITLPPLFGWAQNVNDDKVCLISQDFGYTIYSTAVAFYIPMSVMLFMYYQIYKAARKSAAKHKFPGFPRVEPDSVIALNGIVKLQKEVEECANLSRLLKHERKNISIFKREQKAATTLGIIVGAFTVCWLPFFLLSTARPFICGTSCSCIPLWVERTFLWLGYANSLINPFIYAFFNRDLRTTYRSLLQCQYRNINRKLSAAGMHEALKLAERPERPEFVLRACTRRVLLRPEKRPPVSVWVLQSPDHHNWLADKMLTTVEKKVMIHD
Chain of D(2) dopamine receptor (P14416 whole entry): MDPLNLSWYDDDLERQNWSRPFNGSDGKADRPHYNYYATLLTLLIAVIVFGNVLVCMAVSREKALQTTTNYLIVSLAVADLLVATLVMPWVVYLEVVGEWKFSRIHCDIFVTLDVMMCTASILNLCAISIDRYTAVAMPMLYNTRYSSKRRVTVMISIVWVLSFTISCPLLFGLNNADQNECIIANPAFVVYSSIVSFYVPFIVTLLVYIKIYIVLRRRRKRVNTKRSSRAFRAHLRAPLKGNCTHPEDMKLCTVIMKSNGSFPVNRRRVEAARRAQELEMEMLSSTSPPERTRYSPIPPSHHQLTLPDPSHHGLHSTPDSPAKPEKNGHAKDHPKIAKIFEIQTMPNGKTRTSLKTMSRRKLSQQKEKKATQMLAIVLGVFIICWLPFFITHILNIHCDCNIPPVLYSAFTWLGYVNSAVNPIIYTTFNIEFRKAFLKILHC

## NCCc1c[nH]c2ccc(C(N)=O)cc12
[1]
  Ki: 1000 nM
[2]
  Ki: 1.26 nM
[3]
  Ki: > 5010 nM

## NCCc1c[nH]c2ccc(O)cc12
[4]
  Intrinsic activity: 1

## CC(C)C[C@H]1C(=O)N[C@@H](Cc2ccccc2)[C@]2(O)O[C@@](C)(NC(=O)[C@@H]3C=C4c5cccc6[nH]cc(c56)C[C@H]4N(C)C3)C(=O)N12
[5]
  Ki: 3.16 nM
[1]
  Ki: 50.1 nM
[6]
  EC50: 2 nM
[7]
  Ki: 15.8 nM
[8]
  Ki: 0.0631 nM
[9]
  Emax: 229
  Stimulation: 138
[10]
  Ki: 15.8 nM
[11]
  Ki: 6.31 nM
D(2) dopamine receptor
  Ki: 3.16 nM
[4]
  Intrinsic activity: 1.11

## NCCCC1(CCCN)CCc2cccc(O)c2C1
[12]
  Ki: 316 nM
[1]
  Ki: 126 nM
[13]
  Ki: 2 nM
[3]
  Ki: 10000 nM
[11]
  Ki: 3.16 nM
[14]
  Ki: 12600 nM

## CN1CCN(c2cc3c(cc2Cl)CCN3C(=O)Nc2ccc(-c3ccncc3)c3ccccc23)CC1
[6]
  EC50: 19.1 nM
[9]
  Emax: 144
  Stimulation: 42%
[4]
  Intrinsic activity: 0.33
